Results from ChEMBL document CHEMBL1133552, “Synthesis and evaluation of pharmacological and pharmacokinetic properties of 11H-[1,2,4]triazolo[4,5-c][2,3]benzodiazepin-3(2H)-ones” (J Med Chem, 2000).
Values belong to the compound of their own block, whether it stands above or below them.

Assays:
[1] = Relative Lipophilicity measured by reversed-phase high performance thin-layer chromatography (RP-HPTLC); assay type: physicochemical
How it was run: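 Reversed-phase TLC; plates dried 105 °C, 1 h; mobile phase acetone/water 2:1 (v/v); 1 µL of 3 mg/mL CHCl3 solution spotted; five runs with varied placement; mean Rf converted via Rm = log[(1/Rf) - 1].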

[2] = Evaluated for anticonvulsant property in DBA/2 mice against Locomotion assessed by Rotarod test (ip administration); assay type: functional, Mus musculus
How it was run: (§1)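 Rotarod (3-cm diameter, 8 rpm): trained mice in groups of 10 tested 30 min after ip dosing; failure to stay on for 2 min = impairment. TD50 by Litchfield-Wilcoxon, at least 32 animals per value.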

[3] = Therapeutic index is the ratio between TD50 and ED50 (from the clonic phase of the audiogenic seizures); ND means not detectable
How it was run: (§2)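 Therapeutic index = TD50 (rotarod, ip) divided by ED50 for clonic phase of audiogenic seizures in DBA/2 mice; both by Litchfield-Wilcoxon, at least 32 animals each.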

[4] = Evaluated for anticonvulsant property in DBA/2 mice against Locomotion assessed by Rotarod test (ip administration); value ranges from 34-77.8; assay type: functional, Mus musculus; how it was run: as §1
[5] = Evaluated for anticonvulsant property in DBA/2 mice against Locomotion assessed by Rotarod test (ip administration); value ranges from 87.3-231; assay type: functional, Mus musculus; how it was run: as §1
[6] = Evaluated for anticonvulsant property in DBA/2 mice against Audiogenic seizures during clonic phase (ip administration); value ranges from 26.0-44.2; assay type: functional; conditions: Mus musculus
How it was run: (§3)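 DBA/2 mice, genetically sound-susceptible (8-12 g, 22-25 days old, either sex), groups of 10; drug ip in 50% DMSO/50% saline (0.1 mL/10 g), auditory stimulation 30 min later; latency and incidence of clonic and tonic phases scored; ED50 via Litchfield-Wilcoxon, at least 32 animals per value.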

Mus musculus = assay: Anticonvulsant activity was determined when tested at 15 min from intraperitoneal administration; assay type: functional; conditions: ip, 0.25 h
[7] = Evaluated for anticonvulsant property in DBA/2 mice against Audiogenic seizures during clonic phase (ip administration); ranges from [39.2-81.1]; assay type: functional; conditions: Mus musculus; how it was run: as §3
[8] = Evaluated for anticonvulsant property in DBA/2 mice against Audiogenic seizures during tonic phase (ip administration); ranges from [32.5-57.4]; assay type: functional; conditions: Mus musculus; how it was run: as §3
[9] = Evaluated for anticonvulsant property in DBA/2 mice against Audiogenic seizures during clonic phase (ip administration); value ranges from 46.0-132; assay type: functional; conditions: Mus musculus; how it was run: as §3
[10] = Evaluated for anticonvulsant property in DBA/2 mice against Audiogenic seizures during tonic phase (ip administration); value ranges from 41.5-78.8; assay type: functional; conditions: Mus musculus; how it was run: as §3
[11] = Evaluated for anticonvulsant property in DBA/2 mice against Audiogenic seizures during tonic phase (ip administration); value ranges from 8.04-21.3; assay type: functional; conditions: Mus musculus; how it was run: as §3
[12] = Therapeutic index is the ratio between TD50 and ED50 (from the clonic phase of the audiogenic seizures); conditions: read-out: TI; how it was run: as §2
[13] = Evaluated for anticonvulsant property in DBA/2 mice against Audiogenic seizures during clonic phase (ip administration); value ranges from 10.5-38.2; assay type: functional; conditions: Mus musculus; how it was run: as §3
[14] = Evaluated for anticonvulsant property in Swiss mice against MES induced seizures; value ranges from 26.8-45.8; assay type: functional; conditions: Mus musculus
[15] = Evaluated for anticonvulsant property in Swiss mice against PTZ induced seizures; value ranges from 43.8-79.1; assay type: functional; conditions: Mus musculus
How it was run: (§4)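 Male Swiss mice given drug ip (50% DMSO/50% saline) 45 min before sc PTZ at CD97 (85 mg/kg); watched 30 min; protection = no clonic spasm lasting at least 5 s; ED50 by Litchfield-Wilcoxon.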

[16] = Evaluated for anticonvulsant property in DBA/2 mice against Locomotion assessed by Rotarod test (ip administration); value ranges from 59.4-99.3; assay type: functional, Mus musculus; how it was run: as §1
[17] = Evaluated for anticonvulsant property in DBA/2 mice against Audiogenic seizures during tonic phase (ip administration); value ranges from 41.3-82.3; assay type: functional; conditions: Mus musculus; how it was run: as §3
[18] = Evaluated for anticonvulsant property in Swiss mice against MES induced seizures; value ranges from 62.4 - 92.1; assay type: functional; conditions: Mus musculus
[19] = Evaluated for anticonvulsant property in Swiss mice against PTZ induced seizures; value ranges from 72.2 - 114; assay type: functional; conditions: Mus musculus; how it was run: as §4
[20] = Evaluated for anticonvulsant property in DBA/2 mice against Audiogenic seizures during clonic phase (ip administration); value ranges from 60.3-91.0; assay type: functional; conditions: Mus musculus; how it was run: as §3
[21] = Evaluated for anticonvulsant property in DBA/2 mice against AMPA induced seizures during tonic phase; value ranges from 11.4-28.7; assay type: functional; conditions: Mus musculus
[22] = Evaluated for anticonvulsant property in Swiss mice against MES induced seizures; ranges from [18.6-51.0]; assay type: functional; conditions: Mus musculus
[23] = Evaluated for anticonvulsant property in DBA/2 mice against AMPA induced seizures during clonic phase; value ranges from 13.8-37.2; assay type: functional; conditions: Mus musculus
[24] = Evaluated for anticonvulsant property in DBA/2 mice against Audiogenic seizures during tonic phase (ip administration); value ranges from 8.67-11.93; assay type: functional; conditions: Mus musculus; how it was run: as §3
[25] = Evaluated for anticonvulsant property in DBA/2 mice against Audiogenic seizures during clonic phase (ip administration); value ranges from 11.8-22.0; assay type: functional; conditions: Mus musculus; how it was run: as §3
[26] = Evaluated for anticonvulsant property in DBA/2 mice against Locomotion assessed by Rotarod test (ip administration); value ranges from 46.2-99.8; assay type: functional, Mus musculus; how it was run: as §1
[27] = Evaluated for anticonvulsant property in DBA/2 mice against audiogenic Seizures after pretreatment with Aniracetam during tonic phase, *p<0.01; value ranges from 12.7-45.5; assay type: functional; conditions: Mus musculus
[28] = Evaluated for anticonvulsant property in DBA/2 mice against audiogenic Seizures after pretreatment with Aniracetam during clonic phase, *p<0.01; value ranges from 20.5-71.9; assay type: functional; conditions: Mus musculus
[29] = Evaluated for anticonvulsant property in Swiss mice against PTZ induced seizures; value ranges from 41.5-78.8; assay type: functional; conditions: Mus musculus; how it was run: as §4
[30] = Evaluated for anticonvulsant property in DBA/2 mice against Audiogenic seizures during clonic phase (ip administration); value ranges from 32.5-61.2; conditions: Mus musculus
[31] = Evaluated for anticonvulsant property in Swiss mice against PTZ induced seizures; value ranges from 51.8-113; assay type: functional; conditions: Mus musculus; how it was run: as §4
[32] = Evaluated for anticonvulsant property in DBA/2 mice against Locomotion assessed by Rotarod test (ip administration); value ranges from 73.8-206; assay type: functional, Mus musculus; how it was run: as §1
[33] = Evaluated for anticonvulsant property in Swiss mice against MES induced seizures; ranges from [45.6-80.3]; assay type: functional; conditions: Mus musculus
[34] = Evaluated for anticonvulsant property in DBA/2 mice against Audiogenic seizures during tonic phase (ip administration); value ranges from 15.4-49.4; conditions: Mus musculus
[35] = Evaluated for anticonvulsant property in DBA/2 mice against Audiogenic seizures during clonic phase (ip administration); value ranges from 16.3-[…]; assay type: functional; conditions: Mus musculus; how it was run: as §3
[36] = Evaluated for anticonvulsant property in DBA/2 mice against AMPA induced seizures during clonic phase; value ranges from 27.5-64.3; assay type: functional; conditions: Mus musculus
[37] = Evaluated for anticonvulsant property in Swiss mice against MES induced seizures; value ranges from 33.5-56.0; assay type: functional; conditions: Mus musculus
[38] = Evaluated for anticonvulsant property in DBA/2 mice against Audiogenic seizures during tonic phase (ip administration); value ranges from 14.3-31.9; assay type: functional; conditions: Mus musculus; how it was run: as §3
[39] = Evaluated for anticonvulsant property in DBA/2 mice against audiogenic Seizures after pretreatment with Aniracetam during clonic phase; value ranges from 28.3-91.5; assay type: functional; conditions: Mus musculus
[40] = Evaluated for anticonvulsant property in DBA/2 mice against audiogenic Seizures after pretreatment with Aniracetam during tonic phase, *p<0.01; value ranges from 23.5-62.7; assay type: functional; conditions: Mus musculus
[41] = Evaluated for anticonvulsant property in DBA/2 mice against AMPA induced seizures during tonic phase; value ranges from 20.6-50.3; assay type: functional; conditions: Mus musculus
[42] = Evaluated for anticonvulsant property in DBA/2 mice against Locomotion assessed by Rotarod test (ip administration); value ranges from 65.1-126; assay type: functional, Mus musculus; how it was run: as §1
[43] = Evaluated for anticonvulsant property in Swiss mice against PTZ induced seizures; value ranges from 45.6-80.3; assay type: functional; conditions: Mus musculus; how it was run: as §4

SMILES: COc1cc2c(cc1OC)C(c1ccc([N+](=O)[O-])cc1)=NNC(=O)C2
- Rm [1]: -0.145
- TD50 [2]: >150 µM/kg
- TI [3]: Not detectable

SMILES: COc1cc2c(cc1OC)C(c1cccc([N+](=O)[O-])c1)=NNC(=O)C2
- Rm [1]: -0.181
- TD50 [2]: >150 µM/kg
- TI [3]: Not detectable

SMILES: COc1cc2c(cc1OC)C(c1ccc(N)cc1)=NNC(=O)C2
- Rm [1]: -0.647
- TD50 [2]: 56.8 µM/kg
- ED50 (Mus musculus): > 50 µmol/kg

SMILES: COc1cc2c(cc1OC)C(c1cccc([N+](=O)[O-])c1)=Nn1c(O)nnc1C2
- Rm [1]: -0.402
- ED50 [7]: 56.4 µmol/kg
- TD50 [2]: >150 µM/kg
- ED50 [8]: 43.2 µmol/kg

SMILES: COc1cc2c(cc1OC)C(c1ccc(F)cc1)=NNC(=O)C2
- Rm [1]: -0.28
- ED50 [9]: 78 µmol/kg
- TD50 [2]: >150 µM/kg
- ED50 [10]: 57.2 µmol/kg

SMILES: COc1cc2c(cc1OC)C(c1cccc(N)c1)=Nn1c(O)nnc1C2
- ED50 [11]: 13.1 µmol/kg
- selectivity ratio [12]: 3.8
- ED50 [13]: 20.1 µmol/kg
- Rm [1]: -0.74
- ED50 [14]: 35.1 µmol/kg
- ED50 [15]: 58.9 µmol/kg
- TD50 [16]: 76.8 µM/kg

SMILES: COc1cc2c(cc1OC)C(c1ccc(F)cc1)=Nn1c(O)nnc1C2
- ED50 [35]: 32.1 µmol/kg
- selectivity ratio [12]: 2.8
- ED50 [36]: 42.1 µmol/kg
- Rm [1]: -0.402
- ED50 [37]: 43.4 µmol/kg
- ED50 [38]: 21.8 µmol/kg
- ED50 [39]: 50.9 µmol/kg
- ED50 [40]: 38.4 µmol/kg
- ED50 [41]: 32.2 µmol/kg
- TD50 [42]: 90.6 µM/kg
- ED50 [43]: 60.5 µmol/kg

SMILES: CC1=NN=C(c2ccc(N)cc2)c2cc3c(cc2C1)OCO3 [GYKI-52466]
- Rm [1]: -0.368

Further lines, with some results ahead:

- Rm [1]: -0.619
SMILES: COc1cc2c(cc1OC)C(c1cccc(N)c1)=NNC(=O)C2
- TD50 [4]: 51.5 µM/kg

- Rm [1]: -0.28
SMILES: COc1cc2c(cc1OC)C(c1ccccc1)=NNC(=O)C2
- TD50 [5]: 142 µM/kg
- ED50 [6]: 33.9 µmol/kg

- Rm [1]: -0.368
SMILES: COc1cc2c(cc1OC)C(c1ccc([N+](=O)[O-])cc1)=Nn1c(O)nnc1C2
- ED50 [17]: 58.3 µmol/kg
- ED50 [18]: 75.8 µmol/kg
- TD50 [2]: >150 µM/kg
- ED50 [19]: 90.7 µmol/kg
- ED50 [20]: 74.1 µmol/kg

- Rm [1]: -0.837
SMILES: COc1cc2c(cc1OC)C(c1ccc(N)cc1)=Nn1c(O)nnc1C2
- ED50 [21]: 18.1 µmol/kg
- selectivity ratio [12]: 4
- ED50 [22]: 30.8 µmol/kg
- ED50 (Mus musculus): 27.8 µmol/kg
- ED50 [23]: 22.1 µmol/kg
- ED50 [24]: 10.2 µmol/kg
- ED50 [25]: 16.1 µmol/kg
- TD50 [26]: 65.8 µM/kg
- ED50 [27]: 24.1 µmol/kg
- ED50 [28]: 38.4 µmol/kg
- ED50 [29]: 57.2 µmol/kg

- Rm [1]: -0.508
SMILES: COc1cc2c(cc1OC)C(c1ccccc1)=Nn1c(O)nnc1C2
- ED50 [30]: 44.6 µmol/kg
- selectivity ratio [12]: 2.8
- ED50 [31]: 76.5 µmol/kg
- TD50 [32]: 123 µM/kg
- ED50 [33]: 60.5 µmol/kg
- ED50 [34]: 27.5 µmol/kg
